Data published in the M2OR odorant receptor database.
Changes are numbered by the printed parent chain.

What was measured:
Conditions in all cases: stereoisomer not certain
O10A2 H43R H207R K258T = test system: T1, O10A2 H43R H207R K258T
T1 sequence (whole entry): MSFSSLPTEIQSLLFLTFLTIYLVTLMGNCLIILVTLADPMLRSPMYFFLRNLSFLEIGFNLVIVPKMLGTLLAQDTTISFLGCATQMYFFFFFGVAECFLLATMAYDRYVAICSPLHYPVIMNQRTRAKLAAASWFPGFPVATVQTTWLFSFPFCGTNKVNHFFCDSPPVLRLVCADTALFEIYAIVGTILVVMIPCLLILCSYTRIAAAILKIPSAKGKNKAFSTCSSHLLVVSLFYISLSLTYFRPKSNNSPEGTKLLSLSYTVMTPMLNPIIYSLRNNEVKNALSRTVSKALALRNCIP
How it was run: (§1)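 Assay methods differ from source to source, frequently being transient luciferase assays in mammalian cell lines. For each receptor–molecule pair, the label responsive (active) applies when the original authors judged the measured signal statistically different from baseline, and non-responsive (inactive) applies otherwise.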

O10A3 C8G = test system: T2, O10A3 C8G
T2 sequence (whole entry): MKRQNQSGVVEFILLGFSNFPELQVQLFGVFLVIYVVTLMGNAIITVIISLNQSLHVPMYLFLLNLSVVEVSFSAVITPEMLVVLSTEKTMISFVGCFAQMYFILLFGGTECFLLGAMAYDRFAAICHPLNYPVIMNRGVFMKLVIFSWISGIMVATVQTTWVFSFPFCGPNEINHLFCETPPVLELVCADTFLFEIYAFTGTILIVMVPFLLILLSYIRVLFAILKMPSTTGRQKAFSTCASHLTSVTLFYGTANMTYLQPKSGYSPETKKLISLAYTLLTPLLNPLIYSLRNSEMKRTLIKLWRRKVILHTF
How it was run: as §1

O10A6 [1] = test system: T3, O10A6
T3 sequence (whole entry): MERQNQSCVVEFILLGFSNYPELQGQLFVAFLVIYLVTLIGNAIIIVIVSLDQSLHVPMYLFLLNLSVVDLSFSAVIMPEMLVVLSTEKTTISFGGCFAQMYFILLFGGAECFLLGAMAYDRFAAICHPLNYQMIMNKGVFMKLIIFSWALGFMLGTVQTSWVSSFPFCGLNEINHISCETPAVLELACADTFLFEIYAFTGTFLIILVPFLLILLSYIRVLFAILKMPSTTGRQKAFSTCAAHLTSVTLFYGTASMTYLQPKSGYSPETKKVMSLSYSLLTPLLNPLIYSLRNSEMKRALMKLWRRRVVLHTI
How it was run: as §1

O10AD G65C = test system: T4, O10AD G65C
T4 sequence (whole entry): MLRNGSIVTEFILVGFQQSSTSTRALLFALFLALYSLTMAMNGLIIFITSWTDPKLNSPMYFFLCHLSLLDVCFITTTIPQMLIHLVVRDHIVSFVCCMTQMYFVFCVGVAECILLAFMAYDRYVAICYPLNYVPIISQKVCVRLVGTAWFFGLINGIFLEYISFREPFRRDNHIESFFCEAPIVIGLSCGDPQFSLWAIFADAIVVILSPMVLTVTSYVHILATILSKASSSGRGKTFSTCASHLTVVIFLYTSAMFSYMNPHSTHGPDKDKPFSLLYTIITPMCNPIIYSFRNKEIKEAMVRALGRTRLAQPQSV
How it was run: as §1

O10D3 V134A R197K = test system: T5, O10D3 V134A R197K
T5 sequence (whole entry): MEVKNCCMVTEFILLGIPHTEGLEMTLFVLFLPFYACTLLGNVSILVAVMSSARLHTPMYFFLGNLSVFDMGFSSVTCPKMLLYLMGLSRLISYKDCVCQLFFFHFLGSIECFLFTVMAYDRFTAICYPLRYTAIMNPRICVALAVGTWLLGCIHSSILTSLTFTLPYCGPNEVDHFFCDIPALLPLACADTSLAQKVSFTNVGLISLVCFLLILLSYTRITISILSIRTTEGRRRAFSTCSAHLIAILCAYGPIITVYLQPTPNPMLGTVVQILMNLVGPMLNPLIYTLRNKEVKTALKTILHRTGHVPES
How it was run: as §1

O10G4 L24P V195E = test system: T6, O10G4 L24P V195E
T6 sequence (whole entry): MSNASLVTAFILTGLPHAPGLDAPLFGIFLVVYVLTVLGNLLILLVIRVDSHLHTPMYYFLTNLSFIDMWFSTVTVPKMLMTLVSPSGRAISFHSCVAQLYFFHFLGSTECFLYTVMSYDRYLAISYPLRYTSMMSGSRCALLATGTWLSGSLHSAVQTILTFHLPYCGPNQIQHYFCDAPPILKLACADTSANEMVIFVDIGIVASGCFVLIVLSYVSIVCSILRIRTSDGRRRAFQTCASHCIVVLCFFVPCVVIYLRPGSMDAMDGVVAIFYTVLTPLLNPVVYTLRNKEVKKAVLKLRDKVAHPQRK
How it was run: as §1

O10G7 A18V P19Q G20A = test system: T7, O10G7 A18V P19Q G20A
T7 sequence (whole entry): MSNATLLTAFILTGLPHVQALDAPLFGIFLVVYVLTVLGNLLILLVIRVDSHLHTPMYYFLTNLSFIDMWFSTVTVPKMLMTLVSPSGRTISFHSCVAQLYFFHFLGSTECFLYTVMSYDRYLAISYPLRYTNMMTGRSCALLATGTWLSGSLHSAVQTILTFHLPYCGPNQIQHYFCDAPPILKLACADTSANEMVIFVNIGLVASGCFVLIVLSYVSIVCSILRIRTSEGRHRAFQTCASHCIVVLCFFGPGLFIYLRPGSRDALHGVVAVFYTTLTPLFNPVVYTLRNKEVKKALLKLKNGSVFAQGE
How it was run: as §1

O10G7 I28V = test system: T8, O10G7 I28V
T8 sequence (whole entry): T7 sequence (whole entry) with V18A, Q19P, A20G, I28V
How it was run: as §1

O10H2 = test system: T9, O10H2
T9 sequence (whole entry): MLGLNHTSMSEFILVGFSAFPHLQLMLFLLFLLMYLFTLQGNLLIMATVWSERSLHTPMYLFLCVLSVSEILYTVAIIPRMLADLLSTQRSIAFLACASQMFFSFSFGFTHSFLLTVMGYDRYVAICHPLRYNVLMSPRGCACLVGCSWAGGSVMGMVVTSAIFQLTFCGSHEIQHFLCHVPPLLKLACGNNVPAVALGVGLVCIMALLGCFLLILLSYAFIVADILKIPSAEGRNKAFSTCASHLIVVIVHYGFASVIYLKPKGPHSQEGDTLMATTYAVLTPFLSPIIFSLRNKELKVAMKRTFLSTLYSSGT
How it was run: as §1

O10H3 R54H = test system: T10, O10H3 R54H
T10 sequence (whole entry): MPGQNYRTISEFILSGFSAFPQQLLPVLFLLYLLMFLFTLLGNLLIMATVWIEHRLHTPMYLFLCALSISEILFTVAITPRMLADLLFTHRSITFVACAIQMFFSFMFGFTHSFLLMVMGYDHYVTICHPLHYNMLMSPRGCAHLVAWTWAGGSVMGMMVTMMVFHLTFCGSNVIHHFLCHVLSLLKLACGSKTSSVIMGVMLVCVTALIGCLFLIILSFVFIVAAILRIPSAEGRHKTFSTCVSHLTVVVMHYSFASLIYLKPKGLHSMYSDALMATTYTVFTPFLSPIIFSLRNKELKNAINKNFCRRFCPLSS
How it was run: as §1

O10H4 I50V = test system: T11, O10H4 I50V
T11 sequence (whole entry): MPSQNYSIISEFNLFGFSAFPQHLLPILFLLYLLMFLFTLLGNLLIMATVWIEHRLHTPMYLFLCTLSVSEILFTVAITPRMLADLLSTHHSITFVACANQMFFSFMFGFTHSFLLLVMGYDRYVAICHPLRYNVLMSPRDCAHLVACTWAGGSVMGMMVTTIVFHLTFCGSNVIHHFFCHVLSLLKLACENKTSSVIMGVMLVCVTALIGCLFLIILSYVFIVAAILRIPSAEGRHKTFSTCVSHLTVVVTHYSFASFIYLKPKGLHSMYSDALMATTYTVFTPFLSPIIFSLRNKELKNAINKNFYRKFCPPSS
How it was run: as §1

O10H5 S268Y = test system: T12, O10H5 S268Y
T12 sequence (whole entry): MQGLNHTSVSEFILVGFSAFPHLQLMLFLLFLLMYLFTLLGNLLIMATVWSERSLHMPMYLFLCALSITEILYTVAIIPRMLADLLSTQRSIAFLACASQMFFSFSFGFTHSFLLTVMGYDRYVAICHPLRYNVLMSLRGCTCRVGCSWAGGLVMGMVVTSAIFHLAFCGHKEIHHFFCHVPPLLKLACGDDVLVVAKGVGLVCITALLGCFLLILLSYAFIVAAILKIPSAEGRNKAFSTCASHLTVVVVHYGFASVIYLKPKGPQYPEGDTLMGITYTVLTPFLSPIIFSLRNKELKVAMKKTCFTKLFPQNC
How it was run: as §1

O10J1 M62I I103M = test system: T13, O10J1 M62I I103M
T13 sequence (whole entry): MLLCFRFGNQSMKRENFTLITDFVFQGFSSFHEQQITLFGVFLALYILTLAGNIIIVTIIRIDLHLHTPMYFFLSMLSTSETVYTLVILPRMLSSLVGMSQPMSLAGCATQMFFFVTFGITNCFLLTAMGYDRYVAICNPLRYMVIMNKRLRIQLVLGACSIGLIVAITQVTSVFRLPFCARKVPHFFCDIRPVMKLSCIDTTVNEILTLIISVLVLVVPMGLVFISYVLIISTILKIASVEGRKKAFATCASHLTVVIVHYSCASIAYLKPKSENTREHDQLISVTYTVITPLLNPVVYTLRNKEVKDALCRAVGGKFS
How it was run: as §1

O10J1 M62I = test system: T14, O10J1 M62I
T14 sequence (whole entry): T13 sequence (whole entry) with M103I
How it was run: as §1

O10J3 Q235R E319G = test system: T15, O10J3 Q235R E319G
T15 sequence (whole entry): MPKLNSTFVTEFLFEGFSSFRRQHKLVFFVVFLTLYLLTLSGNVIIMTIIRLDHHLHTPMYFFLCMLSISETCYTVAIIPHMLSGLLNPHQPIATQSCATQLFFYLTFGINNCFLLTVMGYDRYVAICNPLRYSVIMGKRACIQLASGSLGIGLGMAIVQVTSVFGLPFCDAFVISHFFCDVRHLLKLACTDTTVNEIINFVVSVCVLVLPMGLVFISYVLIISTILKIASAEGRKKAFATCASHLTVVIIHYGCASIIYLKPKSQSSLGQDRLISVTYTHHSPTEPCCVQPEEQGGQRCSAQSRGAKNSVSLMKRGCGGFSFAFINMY
How it was run: as §1

O10P1 R195K = test system: T16, O10P1 R195K
T16 sequence (whole entry): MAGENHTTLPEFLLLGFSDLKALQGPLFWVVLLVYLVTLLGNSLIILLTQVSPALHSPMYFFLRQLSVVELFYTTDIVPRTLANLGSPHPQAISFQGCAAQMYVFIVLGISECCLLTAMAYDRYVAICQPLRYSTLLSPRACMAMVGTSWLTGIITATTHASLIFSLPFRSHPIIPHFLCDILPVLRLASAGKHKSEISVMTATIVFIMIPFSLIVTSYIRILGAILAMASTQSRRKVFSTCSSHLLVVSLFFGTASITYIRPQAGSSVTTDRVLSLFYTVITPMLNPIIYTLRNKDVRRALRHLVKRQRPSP
How it was run: as §1

O10Q1 E12D = test system: T17, O10Q1 E12D
T17 sequence (whole entry): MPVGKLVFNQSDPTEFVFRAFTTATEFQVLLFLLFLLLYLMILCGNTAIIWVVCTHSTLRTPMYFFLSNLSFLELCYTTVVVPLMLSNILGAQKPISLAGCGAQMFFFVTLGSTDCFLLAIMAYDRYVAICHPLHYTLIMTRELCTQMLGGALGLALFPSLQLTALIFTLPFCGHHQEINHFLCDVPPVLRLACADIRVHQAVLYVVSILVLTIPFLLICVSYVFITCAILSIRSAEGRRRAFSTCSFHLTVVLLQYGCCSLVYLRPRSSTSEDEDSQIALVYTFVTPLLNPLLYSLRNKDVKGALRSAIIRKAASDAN
How it was run: as §1

O10Q1 Q10R E12D = test system: T18, O10Q1 Q10R E12D
T18 sequence (whole entry): T17 sequence (whole entry) with Q10R
How it was run: as §1

O10A6 [2] = test system: O10A6; remark: listed apart in the source
How it was run: as §1
Target sequence in this assay (as listed by the source): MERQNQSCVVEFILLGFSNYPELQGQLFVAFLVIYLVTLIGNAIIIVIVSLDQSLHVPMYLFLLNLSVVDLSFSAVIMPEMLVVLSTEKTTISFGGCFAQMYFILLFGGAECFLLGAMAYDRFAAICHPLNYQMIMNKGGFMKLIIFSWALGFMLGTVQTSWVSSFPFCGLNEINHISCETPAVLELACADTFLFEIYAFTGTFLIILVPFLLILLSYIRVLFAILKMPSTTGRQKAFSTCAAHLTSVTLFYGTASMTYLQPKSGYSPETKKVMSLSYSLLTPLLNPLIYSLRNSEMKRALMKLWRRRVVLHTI

O10A6 [3] = test system: O10A6; remark: listed apart in the source
How it was run: as §1
Target sequence in this assay (as listed by the source): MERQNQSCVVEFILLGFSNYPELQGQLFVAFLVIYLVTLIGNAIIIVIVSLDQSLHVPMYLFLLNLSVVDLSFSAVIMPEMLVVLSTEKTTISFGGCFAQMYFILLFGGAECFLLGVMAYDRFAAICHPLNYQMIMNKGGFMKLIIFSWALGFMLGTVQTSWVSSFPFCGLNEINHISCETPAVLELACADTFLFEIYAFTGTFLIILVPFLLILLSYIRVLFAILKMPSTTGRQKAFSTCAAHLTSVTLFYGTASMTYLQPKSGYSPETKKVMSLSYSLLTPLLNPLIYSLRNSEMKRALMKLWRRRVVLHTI

Measured: odorant receptor agonist call

Cc1cnc(C)c(C)n1
not listed: O10A6 [2] | O10A6 [3]
inactive: all other assays above

CC1=NC(C)C(C)S1 (centres undefined)
not listed: O10A6 [2] | O10A6 [3]
inactive: all other assays above

CCCCCCC=CCCC=O
active: O10A6 [1]
not listed: O10A6 [2] | O10A6 [3]
inactive: all other assays above

CCC1OC(C)=C(O)C1=O (centres undefined)
not listed: O10A6 [2] | O10A6 [3]
inactive: all other assays above

CCCCC=CCCCCC=O
active: O10A6 [1]

CCC1OC(=O)C(O)=C1C (centres undefined)
not listed: O10A6 [2] | O10A6 [3]
inactive: all other assays above

CCCCC=CCCC=O
active: O10A6 [1]

CCCC(S)CCOC(C)=O (centres undefined)
not listed: O10A6 [2] | O10A6 [3]
inactive: all other assays above

CCC(=O)OCCCc1ccccc1
inactive: O10A6 [3]
active: O10A6 [2] | O10A6 [1]

CC1=C(O)C(=O)OC1C (centres undefined)
not listed: O10A6 [2] | O10A6 [3]
inactive: all other assays above

CC1=C(O)C(=O)C(C)O1 (centres undefined)
not listed: O10A6 [2] | O10A6 [3]
inactive: all other assays above
